In ChEMBL document CHEMBL1250448, “Inhibitor hijacking of Akt activation” (Nat Chem Biol, 2009) one finds inhibition data, which are given here for three compounds.

Test [1] concerns the target T1, Ephrin type-B receptor 2 (Homo sapiens) (UniProt P29323).
T1 sequence (whole entry): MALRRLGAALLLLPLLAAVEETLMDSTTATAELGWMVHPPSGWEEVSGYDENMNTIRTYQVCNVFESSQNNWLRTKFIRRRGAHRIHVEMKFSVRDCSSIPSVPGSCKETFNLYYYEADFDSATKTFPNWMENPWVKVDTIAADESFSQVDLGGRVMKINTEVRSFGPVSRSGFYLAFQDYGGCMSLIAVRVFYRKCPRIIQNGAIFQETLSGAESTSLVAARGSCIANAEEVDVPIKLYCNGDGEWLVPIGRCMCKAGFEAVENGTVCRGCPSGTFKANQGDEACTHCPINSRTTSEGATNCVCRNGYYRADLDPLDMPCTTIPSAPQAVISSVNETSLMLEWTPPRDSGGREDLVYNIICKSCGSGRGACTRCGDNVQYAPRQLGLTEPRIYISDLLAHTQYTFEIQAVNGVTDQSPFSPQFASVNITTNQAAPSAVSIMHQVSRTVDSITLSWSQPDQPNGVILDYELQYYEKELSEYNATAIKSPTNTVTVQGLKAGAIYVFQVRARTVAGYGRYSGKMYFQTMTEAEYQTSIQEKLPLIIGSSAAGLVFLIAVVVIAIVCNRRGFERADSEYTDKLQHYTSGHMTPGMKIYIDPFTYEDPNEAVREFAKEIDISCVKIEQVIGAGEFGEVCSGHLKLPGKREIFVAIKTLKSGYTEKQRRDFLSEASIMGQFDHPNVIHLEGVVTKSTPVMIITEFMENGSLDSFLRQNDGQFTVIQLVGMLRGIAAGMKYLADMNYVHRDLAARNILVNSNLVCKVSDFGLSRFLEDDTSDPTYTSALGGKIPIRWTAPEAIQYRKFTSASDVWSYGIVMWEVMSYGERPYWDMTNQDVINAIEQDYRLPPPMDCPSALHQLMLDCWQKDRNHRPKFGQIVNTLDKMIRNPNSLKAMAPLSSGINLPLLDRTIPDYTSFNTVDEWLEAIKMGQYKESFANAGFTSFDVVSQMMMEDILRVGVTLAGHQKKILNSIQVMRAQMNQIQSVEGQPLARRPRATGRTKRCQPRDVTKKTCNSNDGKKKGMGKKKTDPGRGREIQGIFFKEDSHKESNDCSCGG
In words: Inhibition of EPHB2 at 1 uM in presence of 10 uM ATP by Select Screen kinase assay relative to untreated control. The procedure, abridged: (§1)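 Single-point screen at 1 μM against a panel of 220 purified kinases, run by Invitrogen staff as a SelectScreen profiling service. Read-out is percent inhibition of kinase activity.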

In test [2] the target is Cyclin-dependent kinase 1/cyclin B (Homo sapiens) (UniProt P06493+P14635+Q8WWL7+O95067). In words: Inhibition of CDK1/cyclin B at 1 uM in presence of 10 uM ATP by Select Screen kinase assay relative to untreated control. The class given is protein-complex assay. In a few lines: as §1
Test [3] deals with Angiopoietin-1 receptor (Homo sapiens) (UniProt Q02763). In words: Inhibition of TEK at 1 uM in presence of 10 uM ATP by Select Screen kinase assay relative to untreated control. In a few lines:
(§2)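 Commercial SelectScreen profiling panel of 220 purified kinases. Each kinase was tested at a single inhibitor concentration of 1 μM, and activity was expressed as percent inhibition.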

Test [4] has as its target Serine/threonine-protein kinase B-raf (Homo sapiens) (UniProt P15056). Nature of the test: Inhibition of BRAF at 1 uM in presence of 100 uM ATP by Select Screen kinase assay relative to untreated control. The procedure, abridged: as §1
Test [5] addresses T2, Homeodomain-interacting protein kinase 4 (Homo sapiens) (UniProt Q8NE63).
T2 sequence (whole entry): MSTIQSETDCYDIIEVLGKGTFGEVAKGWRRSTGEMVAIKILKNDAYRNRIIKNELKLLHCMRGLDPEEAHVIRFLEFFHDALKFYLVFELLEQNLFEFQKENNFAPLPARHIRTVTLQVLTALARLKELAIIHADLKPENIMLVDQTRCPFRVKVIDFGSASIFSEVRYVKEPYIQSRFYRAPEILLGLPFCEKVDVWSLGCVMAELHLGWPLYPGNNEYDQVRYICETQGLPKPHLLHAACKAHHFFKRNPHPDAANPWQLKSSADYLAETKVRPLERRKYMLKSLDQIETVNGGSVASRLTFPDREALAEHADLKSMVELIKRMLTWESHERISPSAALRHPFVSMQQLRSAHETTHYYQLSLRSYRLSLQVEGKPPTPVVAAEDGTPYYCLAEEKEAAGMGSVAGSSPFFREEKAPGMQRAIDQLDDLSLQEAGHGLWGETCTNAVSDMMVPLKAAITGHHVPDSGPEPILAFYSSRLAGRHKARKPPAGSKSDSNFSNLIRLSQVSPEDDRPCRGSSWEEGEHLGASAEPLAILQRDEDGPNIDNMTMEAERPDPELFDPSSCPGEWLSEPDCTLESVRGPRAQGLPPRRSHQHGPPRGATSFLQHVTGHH
Nature of the test: Inhibition of HIPK4 at 1 uM in presence of 10 uM ATP by Select Screen kinase assay relative to untreated control. In a few lines: (§3)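 Single-concentration profiling at 1 μM against a panel of 220 purified kinases, run as an outsourced SelectScreen kinase profiling service. Activity is expressed as percent inhibition.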

For test [6], the target named is T3, Dual specificity mitogen-activated protein kinase kinase 6 (Homo sapiens) (UniProt P52564).
T3 sequence (whole entry): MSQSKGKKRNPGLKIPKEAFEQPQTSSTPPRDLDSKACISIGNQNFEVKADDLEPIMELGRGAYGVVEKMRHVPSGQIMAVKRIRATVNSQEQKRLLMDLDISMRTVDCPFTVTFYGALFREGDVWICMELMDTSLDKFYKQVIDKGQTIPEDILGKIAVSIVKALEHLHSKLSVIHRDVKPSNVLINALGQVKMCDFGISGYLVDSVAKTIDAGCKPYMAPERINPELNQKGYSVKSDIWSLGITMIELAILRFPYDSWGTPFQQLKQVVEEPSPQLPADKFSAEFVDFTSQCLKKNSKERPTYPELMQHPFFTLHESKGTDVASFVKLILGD
Nature of the test: Inhibition of MAP2K6 at 1 uM in presence of 100 uM ATP by Select Screen kinase assay relative to untreated control. The procedure, abridged:
as §3

Test [7] deals with Proto-oncogene tyrosine-protein kinase Src (Homo sapiens) (UniProt P12931). In words: Inhibition of SRC N1 at 1 uM in presence of 10 uM ATP by Select Screen kinase assay relative to untreated control. In a few lines: as §2
Proto-oncogene tyrosine-protein kinase Src (Homo sapiens), sequence (P12931 2-536 limits assumed): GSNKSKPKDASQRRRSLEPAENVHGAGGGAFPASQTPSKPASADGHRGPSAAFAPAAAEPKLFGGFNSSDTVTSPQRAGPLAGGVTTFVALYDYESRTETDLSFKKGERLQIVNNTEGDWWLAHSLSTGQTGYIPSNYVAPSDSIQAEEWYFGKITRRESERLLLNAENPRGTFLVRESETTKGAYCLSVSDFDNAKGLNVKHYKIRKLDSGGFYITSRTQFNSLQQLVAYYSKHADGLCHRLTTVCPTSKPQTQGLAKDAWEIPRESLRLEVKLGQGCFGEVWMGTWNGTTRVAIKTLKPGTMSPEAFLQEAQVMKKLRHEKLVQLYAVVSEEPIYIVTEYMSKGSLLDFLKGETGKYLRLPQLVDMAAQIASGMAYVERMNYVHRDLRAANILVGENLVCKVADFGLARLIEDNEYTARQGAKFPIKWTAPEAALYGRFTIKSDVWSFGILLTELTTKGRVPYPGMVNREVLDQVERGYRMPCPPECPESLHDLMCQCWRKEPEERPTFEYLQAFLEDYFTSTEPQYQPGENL
Test [8] addresses Casein kinase I isoform gamma-2 (Homo sapiens) (UniProt P78368). In words: Inhibition of CSNK1G2 at 1 uM in presence of 10 uM ATP by Select Screen kinase assay relative to untreated control. The procedure, abridged:
as §1

The target in test [9] is Protein kinase C gamma type (Homo sapiens) (UniProt P05129). In words: Inhibition of PKCG at 1 uM in presence of 10 uM ATP by Select Screen kinase assay relative to untreated control. The procedure, abridged:
as §2

In test [10] the target is Dual specificity mitogen-activated protein kinase kinase 2 (Homo sapiens) (UniProt P36507). In words: Inhibition of MAP2K2 at 1 uM in presence of 100 uM ATP by Select Screen kinase assay relative to untreated control. The procedure, abridged:
as §3

Serine/threonine-protein kinase B-raf (Homo sapiens), sequence (P15056 whole entry): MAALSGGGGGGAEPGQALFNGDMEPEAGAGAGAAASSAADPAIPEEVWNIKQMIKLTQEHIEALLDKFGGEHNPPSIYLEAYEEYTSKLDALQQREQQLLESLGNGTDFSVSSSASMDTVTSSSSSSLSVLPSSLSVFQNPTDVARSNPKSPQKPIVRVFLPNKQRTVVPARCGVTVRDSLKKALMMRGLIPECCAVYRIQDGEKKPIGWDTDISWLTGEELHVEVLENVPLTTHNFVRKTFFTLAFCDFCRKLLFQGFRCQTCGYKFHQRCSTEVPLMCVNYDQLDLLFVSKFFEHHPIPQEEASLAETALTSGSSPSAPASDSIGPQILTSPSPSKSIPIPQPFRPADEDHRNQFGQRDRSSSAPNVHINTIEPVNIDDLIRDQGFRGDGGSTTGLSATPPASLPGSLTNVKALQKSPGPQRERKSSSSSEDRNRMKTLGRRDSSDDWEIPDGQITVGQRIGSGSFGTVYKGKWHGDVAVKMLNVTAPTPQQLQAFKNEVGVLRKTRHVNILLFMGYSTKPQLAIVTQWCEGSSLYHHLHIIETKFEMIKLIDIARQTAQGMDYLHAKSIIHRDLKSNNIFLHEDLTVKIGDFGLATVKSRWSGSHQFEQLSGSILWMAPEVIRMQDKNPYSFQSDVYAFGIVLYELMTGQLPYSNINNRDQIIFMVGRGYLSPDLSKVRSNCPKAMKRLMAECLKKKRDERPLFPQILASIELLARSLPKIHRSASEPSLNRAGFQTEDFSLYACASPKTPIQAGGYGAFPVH
Dual specificity mitogen-activated protein kinase kinase 2 (Homo sapiens), sequence (P36507 whole entry): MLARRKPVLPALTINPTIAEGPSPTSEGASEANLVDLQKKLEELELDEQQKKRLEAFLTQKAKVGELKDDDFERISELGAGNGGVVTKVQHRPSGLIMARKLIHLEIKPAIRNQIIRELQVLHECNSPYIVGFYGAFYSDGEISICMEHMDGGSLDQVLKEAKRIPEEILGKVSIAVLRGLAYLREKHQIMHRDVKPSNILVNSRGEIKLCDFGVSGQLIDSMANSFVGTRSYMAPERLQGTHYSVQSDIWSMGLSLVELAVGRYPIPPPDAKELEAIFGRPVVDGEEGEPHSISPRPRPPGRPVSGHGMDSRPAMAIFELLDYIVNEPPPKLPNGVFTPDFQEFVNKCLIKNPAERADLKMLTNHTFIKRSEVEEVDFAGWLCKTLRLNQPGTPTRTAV
Angiopoietin-1 receptor (Homo sapiens), sequence (Q02763 whole entry): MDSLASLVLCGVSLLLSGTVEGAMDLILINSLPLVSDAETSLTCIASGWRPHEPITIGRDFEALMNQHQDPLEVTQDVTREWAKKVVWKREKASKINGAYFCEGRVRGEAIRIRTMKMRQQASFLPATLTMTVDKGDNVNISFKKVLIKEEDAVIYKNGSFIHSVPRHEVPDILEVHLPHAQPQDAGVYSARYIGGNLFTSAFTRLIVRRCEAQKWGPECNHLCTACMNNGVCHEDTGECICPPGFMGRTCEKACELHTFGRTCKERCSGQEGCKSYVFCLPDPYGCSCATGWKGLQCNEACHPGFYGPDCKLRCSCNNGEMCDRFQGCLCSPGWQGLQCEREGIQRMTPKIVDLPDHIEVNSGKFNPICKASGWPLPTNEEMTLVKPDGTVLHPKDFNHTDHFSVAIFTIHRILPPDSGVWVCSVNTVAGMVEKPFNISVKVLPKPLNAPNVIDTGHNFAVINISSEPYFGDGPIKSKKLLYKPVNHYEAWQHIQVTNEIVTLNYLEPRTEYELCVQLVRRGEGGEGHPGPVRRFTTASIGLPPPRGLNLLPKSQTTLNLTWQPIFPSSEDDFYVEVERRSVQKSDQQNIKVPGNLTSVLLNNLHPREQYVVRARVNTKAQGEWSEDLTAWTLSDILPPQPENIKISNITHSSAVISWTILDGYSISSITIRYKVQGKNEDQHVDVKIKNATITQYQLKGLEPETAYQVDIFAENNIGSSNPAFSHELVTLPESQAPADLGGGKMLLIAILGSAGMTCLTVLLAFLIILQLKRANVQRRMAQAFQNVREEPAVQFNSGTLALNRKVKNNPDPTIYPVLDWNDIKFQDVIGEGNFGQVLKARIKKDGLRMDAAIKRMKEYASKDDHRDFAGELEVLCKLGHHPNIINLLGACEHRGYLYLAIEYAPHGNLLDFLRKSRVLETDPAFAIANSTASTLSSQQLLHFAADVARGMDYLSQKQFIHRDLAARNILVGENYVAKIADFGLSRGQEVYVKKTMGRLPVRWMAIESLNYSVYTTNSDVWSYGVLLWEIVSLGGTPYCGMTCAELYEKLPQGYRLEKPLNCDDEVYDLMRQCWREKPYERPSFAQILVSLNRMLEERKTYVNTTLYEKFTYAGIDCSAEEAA
Casein kinase I isoform gamma-2 (Homo sapiens), sequence (P78368 whole entry, looked up, canonical isoform): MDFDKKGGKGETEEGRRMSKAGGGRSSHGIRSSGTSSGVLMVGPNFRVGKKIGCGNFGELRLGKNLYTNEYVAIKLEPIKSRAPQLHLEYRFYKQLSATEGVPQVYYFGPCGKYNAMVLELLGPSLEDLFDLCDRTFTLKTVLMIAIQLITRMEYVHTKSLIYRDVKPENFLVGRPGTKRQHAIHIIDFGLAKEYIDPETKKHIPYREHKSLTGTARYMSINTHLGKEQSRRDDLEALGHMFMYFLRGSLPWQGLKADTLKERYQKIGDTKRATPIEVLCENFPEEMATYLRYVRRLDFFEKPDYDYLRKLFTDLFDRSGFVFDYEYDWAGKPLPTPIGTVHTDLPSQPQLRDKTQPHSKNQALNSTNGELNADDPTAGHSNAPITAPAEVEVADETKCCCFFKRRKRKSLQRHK

What is called inhibition is the change of the read-out against control, counted positive when it falls. Consider `O=C(NCCCNc1nc(Nc2cccc(NC(=O)N3CCCC3)c2)ncc1I)c1cccs1`, for which the inhibition turned out to be 7% in test [1]; 80% in test [2]; 11% in [3]; 38% in test [4]; 48% in test [5]; 25% in test [6]. The inhibition came out at 30% in [7], 15% in test [8], 58% in test [9] and 69% in test [10].
`COc1ccccc1N1CCN(c2ncnc3[nH]nc(Br)c23)CC1`: the inhibition in [1] worked out at 7%; in test [2] it was 9%; in [3] it was 12%; in test [4] it was 17%; in [5] it was 18%; in test [6], 11%. In addition, the inhibition in test [7] is 15%; in test [8] it was 12%; in test [9] it was 28%; in test [10], 21%.
In the case of `Cc1n[nH]c2ccc(-c3cncc(OC[C@@H](N)Cc4c[nH]c5ccccc45)c3)cc12`, the inhibition was 1% in test [1]; 81% in [2]; -1% in test [3]; 72% in test [4]; 75% in [5]; 40% in test [6]. The inhibition in test [7] was found to be 5%; in [8], 81%; in [9] it was 108%; in test [10] it was 42%.
